The source made the active and inactive calls. The rule behind the calls is not given here.
Key:
[1] = target: Serine/threonine-protein kinase 35 (Homo sapiens) (UniProt Q8TDR2); assay: Inhibition of human STK35 assessed as remaining activity at 1 uM by ATP-competition binding assay relative to control
Outline: (§1)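 Single-concentration (1 μM) screen in an ATP-site-dependent competition binding assay (KINOMEscan, outsourced) covering 395 human kinases, mutants included. Non-covalent binding was read as the remaining signal relative to the control signal.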

[2] = target: RAC-alpha serine/threonine-protein kinase (Homo sapiens) (UniProt P31749); assay: Inhibition of human AKT1 assessed as remaining activity at 1 uM by ATP-competition binding assay relative to control
Outline: (§2)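 KINOMEscan ATP-site-dependent competition binding panel of 395 human kinases, with compound tested at 1 μM. Binding is reported as remaining signal relative to control.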

[3] = target: Serine/threonine-protein kinase 17A (Homo sapiens) (UniProt Q9UEE5); assay: Inhibition of human DRAK1 assessed as remaining activity at 1 uM by ATP-competition binding assay relative to control; outline: as §2
[4] = target: Tyrosine-protein kinase receptor Tie-1 (Homo sapiens) (UniProt P35590); assay: Inhibition of human TIE1 assessed as remaining activity at 1 uM by ATP-competition binding assay relative to control; outline: as §1
[5] = target: cGMP-dependent protein kinase 1 (Homo sapiens) (UniProt Q13976); assay: Inhibition of human PRKG1 assessed as remaining activity at 1 uM by ATP-competition binding assay relative to control; outline: as §1
[6] = target: Cyclin-dependent kinase 16 (Homo sapiens) (UniProt Q00536); assay: Inhibition of human PCTK1 assessed as remaining activity at 1 uM by ATP-competition binding assay relative to control
Outline: (§3)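 Single-point profiling at 1μM in an ATP-site-dependent competition binding assay across a panel of 395 human kinases, including mutant forms. The read-out is kinase binding signal in the presence of test agent, expressed as inhibition relative to the control signal. This screen assessed noncovalent binding interactions.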

[7] = target: Serine/threonine-protein kinase N1 (Homo sapiens) (UniProt Q16512); assay: Inhibition of human PKN1 assessed as remaining activity at 1 uM by ATP-competition binding assay relative to control; outline: as §1
[8] = system: Mast/stem cell growth factor receptor Kit (Homo sapiens), P10721 [L576P]; assay: Inhibition of human KIT L576P mutant assessed as remaining activity at 1 uM by ATP-competition binding assay relative to control; outline: as §3
[9] = target: Serine/threonine-protein kinase/endoribonuclease IRE1 (Homo sapiens) (UniProt O75460); assay: Inhibition of human ERN1 assessed as remaining activity at 1 uM by ATP-competition binding assay relative to control; outline: as §3
[10] = target: Tyrosine-protein kinase TXK (Homo sapiens) (UniProt P42681); assay: Inhibition of human TXK assessed as remaining activity at 1 uM by ATP-competition binding assay relative to control; outline: as §1
[11] = system: Receptor-type tyrosine-protein kinase FLT3 (Homo sapiens), P36888 [D835H]; assay: Inhibition of human FLT3 D835H mutant assessed as remaining activity at 1 uM by ATP-competition binding assay relative to control; outline: as §3
[12] = target: Dual specificity tyrosine-phosphorylation-regulated kinase 1B (Homo sapiens) (UniProt Q9Y463); assay: Inhibition of human DYRK1B assessed as remaining activity at 1 uM by ATP-competition binding assay relative to control; outline: as §2
[13] = target: Mitogen-activated protein kinase 6 (Homo sapiens) (UniProt Q16659); assay: Inhibition of human ERK3 assessed as remaining activity at 1 uM by ATP-competition binding assay relative to control; outline: as §3
[14] = system: Epidermal growth factor receptor (Homo sapiens), P00533 [UNDEFINED MUTATION]; assay: Inhibition of human EGFR E746-A750del mutant assessed as remaining activity at 1 uM by ATP-competition binding assay relative to control
Outline: (§4)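 KINOMEscan ATP-site-dependent competition binding assay across a 395-kinase human panel including mutants; compound tested at 1μM; binding expressed relative to control signal.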

[15] = target: Homeodomain-interacting protein kinase 4 (Homo sapiens) (UniProt Q8NE63); assay: Inhibition of human HIPK4 assessed as remaining activity at 1 uM by ATP-competition binding assay relative to control; outline: as §3
[16] = target: Atypical kinase COQ8B, mitochondrial (Homo sapiens) (UniProt Q96D53); assay: Inhibition of human ADCK4 assessed as remaining activity at 1 uM by ATP-competition binding assay relative to control; outline: as §2
[17] = target: Ribosomal protein S6 kinase alpha-4 (Homo sapiens) (UniProt O75676); assay: Inhibition of human RPS6KA4 assessed as remaining activity at 1 uM by ATP-competition binding assay relative to control; outline: as §1
[18] = target: Tyrosine-protein kinase BTK (Homo sapiens) (UniProt Q06187); settings: dose < 100.0 nM
[19] = system: Epidermal growth factor receptor (Homo sapiens), P00533 [L858R]; assay: Inhibition of human EGFR L858R mutant assessed as remaining activity at 1 uM by ATP-competition binding assay relative to control; outline: as §4
[20] = target: Casein kinase I isoform gamma-1 (Homo sapiens) (UniProt Q9HCP0); assay: Inhibition of human CSNK1G1 assessed as remaining activity at 1 uM by ATP-competition binding assay relative to control; outline: as §2
[21] = system: Mast/stem cell growth factor receptor Kit (Homo sapiens), P10721 [V559D,T670I]; assay: Inhibition of human KIT V559D/T670I mutant assessed as remaining activity at 1 uM by ATP-competition binding assay relative to control; outline: as §3
[22] = target: Serine/threonine-protein kinase TNNI3K (Homo sapiens) (UniProt Q59H18); assay: Inhibition of human TNNI3K assessed as remaining activity at 1 uM by ATP-competition binding assay relative to control; outline: as §1
[23] = target: Non-receptor tyrosine-protein kinase TNK1 (Homo sapiens) (UniProt Q13470); assay: Inhibition of human TNK1 assessed as remaining activity at 1 uM by ATP-competition binding assay relative to control; outline: as §1
[24] = target: SRSF protein kinase 1 (Homo sapiens) (UniProt Q96SB4); assay: Inhibition of human SRPK1 assessed as remaining activity at 1 uM by ATP-competition binding assay relative to control; outline: as §1
[25] = target: Protein kinase C eta type (Homo sapiens) (UniProt P24723); assay: Inhibition of human PRKCH assessed as remaining activity at 1 uM by ATP-competition binding assay relative to control; outline: as §1
[26] = system: Proto-oncogene tyrosine-protein kinase receptor Ret (Homo sapiens), P07949 [M918T]; assay: Inhibition of human RET M918T assessed as remaining activity at 1 uM by ATP-competition binding assay relative to control; outline: as §1
[27] = target: Mitogen-activated protein kinase kinase kinase 19 (Homo sapiens) (UniProt Q56UN5); assay: Inhibition of human YSK4 assessed as remaining activity at 1 uM by ATP-competition binding assay relative to control; outline: as §1

Chain of Serine/threonine-protein kinase 35 (Homo sapiens) (Q8TDR2 whole entry): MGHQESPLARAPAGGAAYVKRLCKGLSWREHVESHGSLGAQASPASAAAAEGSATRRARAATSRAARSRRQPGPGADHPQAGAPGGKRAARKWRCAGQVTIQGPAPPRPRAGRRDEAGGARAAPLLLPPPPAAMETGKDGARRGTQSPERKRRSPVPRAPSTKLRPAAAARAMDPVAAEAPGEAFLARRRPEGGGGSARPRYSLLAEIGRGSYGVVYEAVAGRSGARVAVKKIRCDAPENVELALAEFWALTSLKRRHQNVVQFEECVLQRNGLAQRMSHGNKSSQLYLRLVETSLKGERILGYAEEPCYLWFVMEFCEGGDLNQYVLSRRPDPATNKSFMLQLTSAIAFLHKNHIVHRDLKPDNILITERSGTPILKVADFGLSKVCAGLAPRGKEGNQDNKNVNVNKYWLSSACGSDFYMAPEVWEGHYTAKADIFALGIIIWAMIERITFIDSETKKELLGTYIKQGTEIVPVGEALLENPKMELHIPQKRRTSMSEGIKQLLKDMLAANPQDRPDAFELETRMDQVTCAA
Chain of Non-receptor tyrosine-protein kinase TNK1 (Homo sapiens) (Q13470 whole entry): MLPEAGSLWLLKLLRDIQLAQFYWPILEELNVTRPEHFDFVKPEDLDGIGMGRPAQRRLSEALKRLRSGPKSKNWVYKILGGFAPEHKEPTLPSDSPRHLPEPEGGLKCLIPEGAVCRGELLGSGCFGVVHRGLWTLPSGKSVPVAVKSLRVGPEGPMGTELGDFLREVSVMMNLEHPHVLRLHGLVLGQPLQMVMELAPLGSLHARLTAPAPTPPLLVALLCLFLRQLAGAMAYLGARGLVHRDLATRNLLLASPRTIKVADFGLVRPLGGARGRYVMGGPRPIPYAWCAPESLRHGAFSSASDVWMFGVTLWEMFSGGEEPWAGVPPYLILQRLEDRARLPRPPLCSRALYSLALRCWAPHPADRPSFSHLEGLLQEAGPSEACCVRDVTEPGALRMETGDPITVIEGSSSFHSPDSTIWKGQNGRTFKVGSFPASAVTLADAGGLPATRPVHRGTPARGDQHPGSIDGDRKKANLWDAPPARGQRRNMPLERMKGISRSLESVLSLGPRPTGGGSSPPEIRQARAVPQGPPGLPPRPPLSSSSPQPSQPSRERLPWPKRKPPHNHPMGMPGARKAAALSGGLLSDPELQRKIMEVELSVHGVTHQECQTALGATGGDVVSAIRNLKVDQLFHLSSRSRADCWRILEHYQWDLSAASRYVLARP
Chain of Atypical kinase COQ8B, mitochondrial (Homo sapiens) (Q96D53 whole entry): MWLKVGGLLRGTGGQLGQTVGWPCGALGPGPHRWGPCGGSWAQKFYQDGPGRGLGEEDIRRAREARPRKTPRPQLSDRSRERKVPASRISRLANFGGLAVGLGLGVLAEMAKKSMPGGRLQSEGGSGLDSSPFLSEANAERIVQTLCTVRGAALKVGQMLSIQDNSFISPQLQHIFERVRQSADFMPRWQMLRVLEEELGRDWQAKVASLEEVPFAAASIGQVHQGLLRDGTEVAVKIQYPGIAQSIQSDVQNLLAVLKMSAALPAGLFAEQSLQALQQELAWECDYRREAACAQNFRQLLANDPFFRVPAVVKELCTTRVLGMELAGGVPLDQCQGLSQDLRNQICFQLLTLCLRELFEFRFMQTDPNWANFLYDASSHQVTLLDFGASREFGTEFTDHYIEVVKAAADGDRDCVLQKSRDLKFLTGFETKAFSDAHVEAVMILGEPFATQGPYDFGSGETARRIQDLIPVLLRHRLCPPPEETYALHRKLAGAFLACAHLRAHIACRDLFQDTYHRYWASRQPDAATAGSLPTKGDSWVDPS
Chain of Homeodomain-interacting protein kinase 4 (Homo sapiens) (Q8NE63 whole entry): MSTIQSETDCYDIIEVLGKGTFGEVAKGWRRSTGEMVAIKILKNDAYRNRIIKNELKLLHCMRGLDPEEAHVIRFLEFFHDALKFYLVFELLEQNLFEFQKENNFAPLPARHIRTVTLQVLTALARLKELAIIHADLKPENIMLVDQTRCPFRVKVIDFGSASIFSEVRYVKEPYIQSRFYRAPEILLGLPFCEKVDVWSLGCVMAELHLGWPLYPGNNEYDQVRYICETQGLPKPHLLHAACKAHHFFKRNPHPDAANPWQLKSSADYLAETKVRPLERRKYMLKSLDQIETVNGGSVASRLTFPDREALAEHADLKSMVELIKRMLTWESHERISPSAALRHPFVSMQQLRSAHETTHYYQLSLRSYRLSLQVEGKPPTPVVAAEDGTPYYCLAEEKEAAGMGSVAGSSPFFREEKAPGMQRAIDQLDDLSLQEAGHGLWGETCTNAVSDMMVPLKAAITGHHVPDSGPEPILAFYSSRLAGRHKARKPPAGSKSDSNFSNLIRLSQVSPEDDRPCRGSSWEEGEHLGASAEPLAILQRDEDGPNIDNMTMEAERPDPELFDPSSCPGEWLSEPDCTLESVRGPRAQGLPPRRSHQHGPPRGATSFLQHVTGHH
Chain of Serine/threonine-protein kinase/endoribonuclease IRE1 (Homo sapiens) (O75460 19-977 limits assumed): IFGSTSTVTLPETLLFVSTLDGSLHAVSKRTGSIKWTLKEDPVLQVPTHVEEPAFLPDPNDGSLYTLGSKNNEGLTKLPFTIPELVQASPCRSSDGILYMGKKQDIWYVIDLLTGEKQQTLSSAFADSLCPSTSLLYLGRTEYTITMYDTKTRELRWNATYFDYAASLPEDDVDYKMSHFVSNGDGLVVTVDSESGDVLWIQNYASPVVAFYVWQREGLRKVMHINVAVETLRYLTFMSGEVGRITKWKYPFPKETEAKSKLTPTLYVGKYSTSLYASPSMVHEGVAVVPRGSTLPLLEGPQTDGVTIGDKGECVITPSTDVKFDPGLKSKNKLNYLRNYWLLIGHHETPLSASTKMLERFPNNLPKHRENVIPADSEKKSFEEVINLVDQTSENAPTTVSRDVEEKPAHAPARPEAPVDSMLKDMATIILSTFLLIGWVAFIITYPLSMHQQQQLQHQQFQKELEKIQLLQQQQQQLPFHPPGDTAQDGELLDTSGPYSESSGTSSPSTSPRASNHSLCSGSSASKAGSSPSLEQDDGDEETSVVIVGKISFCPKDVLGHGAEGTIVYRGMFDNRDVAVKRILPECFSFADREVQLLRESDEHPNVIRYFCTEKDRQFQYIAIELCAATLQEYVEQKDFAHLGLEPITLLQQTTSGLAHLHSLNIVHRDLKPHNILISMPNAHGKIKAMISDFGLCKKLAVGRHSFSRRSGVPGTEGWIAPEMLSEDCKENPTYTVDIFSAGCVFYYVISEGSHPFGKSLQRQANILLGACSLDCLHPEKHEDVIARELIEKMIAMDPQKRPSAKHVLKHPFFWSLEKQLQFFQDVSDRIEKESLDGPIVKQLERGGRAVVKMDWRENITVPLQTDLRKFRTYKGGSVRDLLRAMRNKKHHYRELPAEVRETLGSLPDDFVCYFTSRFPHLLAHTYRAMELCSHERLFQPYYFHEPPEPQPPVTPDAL
Chain of Mast/stem cell growth factor receptor Kit (Homo sapiens), P10721 [L576P] (P10721 whole entry L576P): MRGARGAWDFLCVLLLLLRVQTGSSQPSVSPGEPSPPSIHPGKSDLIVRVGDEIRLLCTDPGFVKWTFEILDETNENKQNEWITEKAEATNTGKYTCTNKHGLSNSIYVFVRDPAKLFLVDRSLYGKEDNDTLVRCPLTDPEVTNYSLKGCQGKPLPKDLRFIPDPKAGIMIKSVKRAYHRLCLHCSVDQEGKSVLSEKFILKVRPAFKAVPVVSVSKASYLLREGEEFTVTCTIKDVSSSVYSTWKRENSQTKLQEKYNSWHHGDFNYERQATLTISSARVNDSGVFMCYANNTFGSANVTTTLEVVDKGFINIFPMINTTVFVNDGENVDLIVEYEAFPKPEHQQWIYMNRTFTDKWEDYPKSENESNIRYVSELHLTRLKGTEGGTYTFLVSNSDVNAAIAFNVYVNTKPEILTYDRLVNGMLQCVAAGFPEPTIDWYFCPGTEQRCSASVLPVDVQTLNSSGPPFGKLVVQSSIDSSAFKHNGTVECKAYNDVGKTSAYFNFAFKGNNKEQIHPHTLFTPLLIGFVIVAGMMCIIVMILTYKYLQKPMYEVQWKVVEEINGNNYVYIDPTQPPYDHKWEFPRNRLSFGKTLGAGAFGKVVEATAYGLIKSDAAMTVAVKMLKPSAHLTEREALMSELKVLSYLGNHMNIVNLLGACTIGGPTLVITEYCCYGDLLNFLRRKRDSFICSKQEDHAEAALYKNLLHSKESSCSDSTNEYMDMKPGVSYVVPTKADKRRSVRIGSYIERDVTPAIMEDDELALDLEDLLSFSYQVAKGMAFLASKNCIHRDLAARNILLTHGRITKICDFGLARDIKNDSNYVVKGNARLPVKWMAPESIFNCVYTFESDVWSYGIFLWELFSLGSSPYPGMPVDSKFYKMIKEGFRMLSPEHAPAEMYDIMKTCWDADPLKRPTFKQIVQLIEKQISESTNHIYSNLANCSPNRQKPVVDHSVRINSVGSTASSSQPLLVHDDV
Chain of Protein kinase C eta type (Homo sapiens) (P24723 whole entry): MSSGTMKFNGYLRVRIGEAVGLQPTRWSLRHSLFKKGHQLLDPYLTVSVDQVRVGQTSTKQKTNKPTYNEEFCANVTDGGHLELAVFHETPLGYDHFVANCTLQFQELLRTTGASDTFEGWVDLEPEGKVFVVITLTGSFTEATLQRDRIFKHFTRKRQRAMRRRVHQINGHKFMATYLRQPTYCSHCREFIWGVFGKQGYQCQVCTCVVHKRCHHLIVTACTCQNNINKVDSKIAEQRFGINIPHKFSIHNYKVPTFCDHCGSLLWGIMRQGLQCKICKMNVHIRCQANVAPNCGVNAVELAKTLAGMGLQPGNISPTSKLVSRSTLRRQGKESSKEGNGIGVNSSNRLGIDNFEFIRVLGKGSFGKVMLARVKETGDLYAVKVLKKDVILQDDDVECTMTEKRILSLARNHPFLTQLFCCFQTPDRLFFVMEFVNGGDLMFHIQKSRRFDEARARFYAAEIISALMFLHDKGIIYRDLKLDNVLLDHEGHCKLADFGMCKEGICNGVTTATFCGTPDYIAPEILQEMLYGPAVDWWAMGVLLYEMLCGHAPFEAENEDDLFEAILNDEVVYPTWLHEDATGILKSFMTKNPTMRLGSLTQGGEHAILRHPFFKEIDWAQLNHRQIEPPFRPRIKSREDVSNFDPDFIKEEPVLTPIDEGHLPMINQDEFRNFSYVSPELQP
Chain of Mast/stem cell growth factor receptor Kit (Homo sapiens), P10721 [V559D,T670I] (P10721 whole entry V559D/T670I): as the sequence (P10721 whole entry L576P) above, with V559D, P576L, T670I counted along it

`CC#CC(=O)N1CCC[C@H]1c1nc(-c2ccc(C(=O)Nc3ccccn3)cc2)c2c(N)nccn12` [ACALABRUTINIB] was tested, and the Activity [1] was 100%, the Activity [2] was 93% and the Activity [3] was 87%. For the same compound, the Activity [4] was 89%, the Activity [5] was 70% and the Activity [6] was 100%. It also gave an Activity [7] of 94%, an Activity [8] of 63% and an Activity [9] of 85%. The Activity [10] was 24%, the Activity [11] was 86% and the Activity [12] was 93%. For the same compound, the Activity [13] was 94%, the Activity [14] was 85% and the Activity [15] was 88%. For the same compound, the Activity [16] was 88%, the Activity [17] was 90% and the inhibition [18] was “Active”. For the same compound, the Activity [19] was 94%, the Activity [20] was 78% and the Activity [21] was 55%. For the same compound, the Activity [22] was 38%, the Activity [23] was 90% and the Activity [24] was 67%. For the same compound, the Activity [25] was 87%, the Activity [26] was 71% and the Activity [27] was 90%.

Reference: ChEMBL document CHEMBL5678815 (Clin Cancer Res, 2017)
